Compound activity deposited in PubChem by several laboratories.
Rtt109 HAT inh = inhibitors of Candida albicans Rtt109/Vps75 histone acetyltransferase. purified Rtt109/Vps75, ThioGlo CoA-SH fluorescence, 4 h. inhibition, % at 34.9 µM. actives 0.16% (n = 330,000). AID 540336;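 active = inhibition of at least 50% in every replicate; inconclusive = best replicate reaches 50% inhibition but some replicates fall short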
DDE Tn6 FP inh = inhibitors of Tn6 peptide binding to human fibrin DD(E). P02675. actives 0.21% (n = 370,000). inhibition, % at 8.3 µM. AID 720509. Fibrin DD(E) TRITC-Tn6 fluorescence polarization displacement;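 active = inhibition above a per-campaign cutoff: mean of compounds within control limits plus 3 SD, cut at about 15% in these data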;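 note: 0% = median of all compound wells on the plate and 100% = blocking peptide control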
Keap1 Nrf2 FP = inhibitors of human Keap1-Nrf2 protein-protein interaction. AID 504523. inhibition, % at 9.4 µM. Keap1 Kelch-Nrf2 peptide fluorescence polarization, 1536-well. actives 0.15% (n = 340,000); in the data active = inhibition above about 12%; inconclusive = no clear call, values can overlap the other calls; inactive = below about 7.3%;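 note: human Keap1 Kelch domain with fluorescein labeled Nrf2 9mer peptide probe; 0% = neutral control wells and 100% = peptide positive control; higher means more block of Keap1 binding to Nrf2 peptide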
Target sequence (Q14145 whole entry, looked up, the tested form may be a part): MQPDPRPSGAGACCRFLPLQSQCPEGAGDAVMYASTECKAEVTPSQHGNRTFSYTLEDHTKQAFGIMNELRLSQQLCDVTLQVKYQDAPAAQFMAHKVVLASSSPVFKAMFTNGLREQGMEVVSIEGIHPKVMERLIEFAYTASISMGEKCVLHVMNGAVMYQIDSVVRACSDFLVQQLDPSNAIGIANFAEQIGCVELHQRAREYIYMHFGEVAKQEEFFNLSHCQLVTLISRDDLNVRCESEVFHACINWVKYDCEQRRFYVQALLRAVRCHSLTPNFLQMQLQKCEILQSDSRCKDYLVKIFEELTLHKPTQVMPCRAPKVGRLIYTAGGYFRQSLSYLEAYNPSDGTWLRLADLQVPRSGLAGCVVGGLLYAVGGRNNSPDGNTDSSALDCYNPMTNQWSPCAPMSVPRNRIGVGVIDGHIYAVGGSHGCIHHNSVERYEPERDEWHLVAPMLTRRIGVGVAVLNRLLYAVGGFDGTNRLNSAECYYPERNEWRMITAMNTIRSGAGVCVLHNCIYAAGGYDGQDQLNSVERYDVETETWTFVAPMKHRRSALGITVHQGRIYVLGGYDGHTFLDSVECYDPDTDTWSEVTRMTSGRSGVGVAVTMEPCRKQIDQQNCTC
C-LANA FP = inhibitors of KSHV LANA C-terminal domain DNA binding; MBP-C-LANA/FAM-LBS DNA binding, fluorescence polarization; inhibition, % at 9 µM; actives 0.078% (n = 340,000);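 active = highest replicate inhibition at or above 60% at 9 µM, even if other replicates fall short; inactive = all replicates below 60% inhibition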;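 note: 0% = neutral control wells and 100% = 4 µM acridine orange control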
DDE Tn7 FP inh = disrupts Tn7 cyclic peptide binding to fibrin D-Dimer-E complex; P02675; inhibition, % at 8.3 µM; actives 0.13% (n = 370,000); AID 720508; FP displacement of FITC-Tn7 peptide from fibrin DD(E); 0% = median of compound wells per plate;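 active = inhibition above the mean of compounds falling within the control limits plus 3 SD of them, cut at about 14% in these data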;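 note: 0% = plate median of compound wells and 100% = 10 µM Aha-Tn7 peptide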
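Assay system: Human clot-derived fibrin DD(E) complex | Buffer or medium: Tris/NaCl/CaCl2 buffer, pH 7.8 | Repeats: One replicate per compound | Benchmarks: Aha-Tn7 high control | Measure: % inhibition scaled between sample-field median and high-control FP | Schedule: 10 min plus 3 h, room temperature | Signal: Fluorescence polarization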
* hit, by the source's call; ! = not confirmed by another sample. In the library only some 0.6% were active in any assay of this set; here they are far more common.

Screening Cc1nc(CC(C)C)cc(C(=O)N2CCCC(CNS(=O)(=O)c3cccs3)C2)n1 (stereo unspecified) returned Rtt109 HAT inh 60*, DDE Tn6 FP inh -3, Keap1 Nrf2 FP -4, C-LANA FP -1 and DDE Tn7 FP inh 0.
`CCCC/C=C1/[C@@H](CC)N(Cc2ccc(OC)cc2OC)C2=N[C@H](c3ccccc3)CC(=O)N21` gave DDE Tn6 FP inh -6 and DDE Tn7 FP inh -1.
For CCCCCCCC1CC(CSc2ncn[nH]2)OC1=O (stereo unspecified) the results were Rtt109 HAT inh -3, DDE Tn6 FP inh 3, Keap1 Nrf2 FP -8, C-LANA FP 2 and DDE Tn7 FP inh -3.
For Cc1c(C2Nc3ccccc3NC3=C2C(=O)CC(C)(C)C3)cnn1C (stereo unspecified) the results were Rtt109 HAT inh -4, DDE Tn6 FP inh 2, Keap1 Nrf2 FP 0, C-LANA FP 6 and DDE Tn7 FP inh 15*.
For O=C(NCc1ccc2c(c1)OCO2)c1ccc(CS(=O)Cc2ccc(Cl)cc2)o1 (stereo unspecified) the results were Rtt109 HAT inh -5, DDE Tn6 FP inh 4, Keap1 Nrf2 FP 2, C-LANA FP 0 and DDE Tn7 FP inh 5.
Screening Nc1nc(C(F)(F)F)cc(=O)[nH]1 returned Rtt109 HAT inh 0, DDE Tn6 FP inh 1, Keap1 Nrf2 FP 0, C-LANA FP 65* and DDE Tn7 FP inh -7.
For CN1CCc2cccc3c2[C@@H]1Cc1ccc(O)c(O)c1-3 the results were Rtt109 HAT inh 60*, Keap1 Nrf2 FP -3 and C-LANA FP 3.
COc1ccc(CC(=O)N[C@@H]2c3ccccc3CC[C@H]2OCc2ccccc2)cc1 was read as Rtt109 HAT inh 0, DDE Tn6 FP inh -5, Keap1 Nrf2 FP -1, C-LANA FP 0 and DDE Tn7 FP inh 0.
For CC1CCCC(NS(=O)(=O)c2cccc3nsnc23)C1C (stereo unspecified) the results were Rtt109 HAT inh 55*, DDE Tn6 FP inh 0, Keap1 Nrf2 FP -3, C-LANA FP 0 and DDE Tn7 FP inh 5.
`COc1cc2ccc(=O)oc2c(O)c1O` gave Rtt109 HAT inh 126*, DDE Tn6 FP inh -1, Keap1 Nrf2 FP -2, C-LANA FP 2 and DDE Tn7 FP inh 7.
Screening O=C1CSc2ccc(C(=O)Nc3cccc(S(=O)(=O)Nc4ccc(Br)cc4)c3)cc2N1 returned Rtt109 HAT inh -4, DDE Tn6 FP inh active, Keap1 Nrf2 FP -7, C-LANA FP 1 and DDE Tn7 FP inh -4.
`Cc1ccccc1C(=O)N1CCC(C(=O)Nc2ccc(C(C)C)cc2)CC1` gave Rtt109 HAT inh 25, DDE Tn6 FP inh -2, Keap1 Nrf2 FP -5, C-LANA FP 2 and DDE Tn7 FP inh 1.
O=C(CCN1C(=O)/C(=C\c2ccco2)SC1=S)Nc1ccc(C(=O)O)c(O)c1 was read as Rtt109 HAT inh 25, DDE Tn6 FP inh -3, Keap1 Nrf2 FP -2, C-LANA FP 83* and DDE Tn7 FP inh 2.
O=C1NC2(CCCCC2)Cc2ccccc21 was read as DDE Tn6 FP inh -7, Keap1 Nrf2 FP -2, C-LANA FP 0 and DDE Tn7 FP inh -4.
For CCCCOCCCNC(=S)Nc1ccc(S(=O)(=O)N2CCOCC2)cc1 the results were Rtt109 HAT inh 2, DDE Tn6 FP inh 1, Keap1 Nrf2 FP 4, C-LANA FP 0 and DDE Tn7 FP inh -11.
Screening CC(CCC(C)C(C)(C)C)[C@@H]1CC[C@H]2C3C[C@H](OS(O)(=S)=S)[C@H]4C[C@H](OS(O)(=S)=S)[C@@H](OS(O)(=S)=S)C[C@]4(C)[C@H]3CC[C@]12C (stereo partly specified) (tested in a mixture with another compound) returned Rtt109 HAT inh inconclusive, Keap1 Nrf2 FP 84* and C-LANA FP 123*.
For CC1Cc2ccccc2N1C(=O)COC(=O)c1ccc(O)cc1 (stereo unspecified) the results were Rtt109 HAT inh 52*, DDE Tn6 FP inh 0, Keap1 Nrf2 FP -2, C-LANA FP -1 and DDE Tn7 FP inh 12.
`COC(=O)[C@]12C[C@H](CC(=O)NCC34CC5CC(CC(C5)C3)C4)C(=O)N(Cc3ccc(Cl)cc3Cl)C1=C[C@H](C1CCCC1)O[C@@H]2C` gave DDE Tn6 FP inh -2 and DDE Tn7 FP inh 0.
Screening CCOC(=O)C(C)N1C(=O)S/C(=C/c2ccc3c(c2)n(C)c(=O)n3C)C1=O (stereo unspecified) returned Rtt109 HAT inh 54*, DDE Tn6 FP inh -2, Keap1 Nrf2 FP -4, C-LANA FP -3 and DDE Tn7 FP inh 3.
For COc1ccccc1/C=C1\SC(=S)N(CCC(=O)Nc2ccc(C(=O)O)c(O)c2)C1=O the results were Rtt109 HAT inh -3, DDE Tn6 FP inh -8, Keap1 Nrf2 FP -2, C-LANA FP 10 and DDE Tn7 FP inh -2.
Screening COc1ccc(C(=O)/C=C(\C)Nc2ccc(NC(C)=O)cc2)cc1 returned Rtt109 HAT inh inconclusive, DDE Tn6 FP inh 0, Keap1 Nrf2 FP 2, C-LANA FP 2 and DDE Tn7 FP inh -2.
For CCN1/C(=C/c2ccc3cc(C)cc(C)c3[n+]2CC)Sc2cc(C)ccc21 the results were Rtt109 HAT inh 82*, DDE Tn6 FP inh -4, Keap1 Nrf2 FP -24, C-LANA FP -55 and DDE Tn7 FP inh -23.
Screening C#CCOCCOCCOCCNc1nc(N2CCN(C(=O)CCCCCCCCCCNC(=O)[C@H]([C@@H](C)CC)n3cc(CCCCCN)nn3)CC2)nc(N2CCN(C(=O)CCCCCCCCCCNC(=O)[C@H]([C@@H](C)CC)n3cc(CCCCN=C(N)N)nn3)CC2)n1 returned Rtt109 HAT inh 9, Keap1 Nrf2 FP -10 and C-LANA FP -3.
Cc1nc2sc(C(=O)NCc3ccncc3)c(N)c2c(C)c1Cl was read as DDE Tn6 FP inh -3 and DDE Tn7 FP inh -5.
For Cc1ccc(NC(=O)CCS(=O)(=O)c2ccccc2)c(C)c1 the results were DDE Tn6 FP inh -10 and DDE Tn7 FP inh -2.
`O=C1c2cccc3c([N+](=O)[O-])ccc(c23)C(=O)N1O` gave Rtt109 HAT inh -4, DDE Tn6 FP inh 4, Keap1 Nrf2 FP 20*, C-LANA FP 3 and DDE Tn7 FP inh -5.
Screening Cc1cc2ncc(S(=O)(=O)c3ccccc3)c(N)n2n1 returned Rtt109 HAT inh 5, DDE Tn6 FP inh 0, Keap1 Nrf2 FP -2, C-LANA FP 0 and DDE Tn7 FP inh 5.
Screening CCCCc1ccc(-n2c(Cc3cccs3)n[nH]c2=S)cc1 returned Rtt109 HAT inh 72*, DDE Tn6 FP inh 9, Keap1 Nrf2 FP 3, C-LANA FP -1 and DDE Tn7 FP inh 13.
O=C(NCCCN1CCCC1=O)c1ccc(OC(F)(F)F)cc1 was read as Rtt109 HAT inh 61*, DDE Tn6 FP inh -7, Keap1 Nrf2 FP -6, C-LANA FP -1 and DDE Tn7 FP inh -5.
`COc1ccc(NC(=O)c2oc3ccccc3c2NC(=O)c2ccc(OC)c(OC)c2)c(OC)c1` gave DDE Tn6 FP inh 9, Keap1 Nrf2 FP 0, C-LANA FP -1 and DDE Tn7 FP inh -6.
`CCOc1ccc(-n2c(SCc3nc4ccccc4[nH]3)nnc2-c2cccc(Cl)c2)cc1` gave DDE Tn6 FP inh 4 and DDE Tn7 FP inh 7.
Screening O=C(NCc1cccc2ccccc12)C1CCCN(c2nc3ccccc3o2)C1 (stereo unspecified) returned DDE Tn6 FP inh 8 and DDE Tn7 FP inh 8.
